{"source": "ChEMBL document CHEMBL1152488", "about": "“Synthesis and evaluation of pyrido[1,2-a]pyrimidines as inhibitors of nitric oxide synthases” (Eur J Med Chem, 2009)"}
{"biological_target": "Nitric oxide synthase, inducible (Homo sapiens) (UniProt P35228)", "sequence (P35228 whole entry)": "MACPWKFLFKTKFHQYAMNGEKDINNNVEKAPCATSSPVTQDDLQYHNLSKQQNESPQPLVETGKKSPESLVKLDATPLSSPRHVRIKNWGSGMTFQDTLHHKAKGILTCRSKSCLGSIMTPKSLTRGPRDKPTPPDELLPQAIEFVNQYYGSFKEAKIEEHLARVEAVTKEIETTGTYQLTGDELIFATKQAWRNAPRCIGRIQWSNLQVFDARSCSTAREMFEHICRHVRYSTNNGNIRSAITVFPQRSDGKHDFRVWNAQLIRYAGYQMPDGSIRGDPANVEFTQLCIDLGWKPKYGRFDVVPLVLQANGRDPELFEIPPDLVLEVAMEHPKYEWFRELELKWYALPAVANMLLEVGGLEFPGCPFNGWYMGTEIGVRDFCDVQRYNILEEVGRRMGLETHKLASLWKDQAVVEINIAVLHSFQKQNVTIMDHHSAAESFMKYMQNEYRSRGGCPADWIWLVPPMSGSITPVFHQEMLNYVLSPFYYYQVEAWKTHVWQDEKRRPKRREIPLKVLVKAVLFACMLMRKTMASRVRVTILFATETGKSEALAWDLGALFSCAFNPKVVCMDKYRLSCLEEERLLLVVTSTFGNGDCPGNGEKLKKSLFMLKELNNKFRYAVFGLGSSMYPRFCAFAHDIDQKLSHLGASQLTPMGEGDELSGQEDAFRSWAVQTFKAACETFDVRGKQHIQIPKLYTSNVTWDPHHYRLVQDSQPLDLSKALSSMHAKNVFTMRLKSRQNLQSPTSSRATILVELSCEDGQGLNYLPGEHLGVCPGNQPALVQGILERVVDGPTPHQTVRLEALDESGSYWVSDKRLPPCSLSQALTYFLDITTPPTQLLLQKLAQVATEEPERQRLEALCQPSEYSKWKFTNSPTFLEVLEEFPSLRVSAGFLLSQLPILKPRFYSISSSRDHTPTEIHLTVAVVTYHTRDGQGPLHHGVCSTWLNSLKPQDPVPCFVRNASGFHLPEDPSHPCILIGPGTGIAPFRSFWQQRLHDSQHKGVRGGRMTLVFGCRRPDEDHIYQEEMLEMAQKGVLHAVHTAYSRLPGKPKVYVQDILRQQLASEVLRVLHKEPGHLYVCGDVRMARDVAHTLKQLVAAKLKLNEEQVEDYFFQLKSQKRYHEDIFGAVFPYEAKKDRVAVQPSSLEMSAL", "test": "Inhibition of human iNOS expressed in insect Sf9 cells assessed as residual activity at 100 uM by Griess assay relative to control", "method_in_brief": "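Human iNOS made in Sf9 cells, incubated at 37 °C for 20 min in 50 mM triethanolamine pH 7.5 with 1 mM Mg2+, FAD/FMN 5 µM each, 0.5 mM NADPH, 10 µM H4B, CaM and 1 mM L-arginine. Compound 100 µM final. NADPH cleared with lactate dehydrogenase/pyruvate before Griess reaction (543 nm). Residual activity relative to 1% DMSO control; mean of 5 experiments.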", "units": {"Activity": "%"}}
{"molecule": "CCCNC(=N)NCCC[C@H](N)C(=O)O", "Activity": 95}
{"molecule": "CC1=CC=CC2=NCC(C(=O)c3ccc(F)cc3)CN12.[O-][Cl+3]([O-])([O-])O", "note": "(stereo not drawn)", "Activity": 88}
{"molecule": "CC1=CC2=NCC(C(=O)c3ccc(F)cc3)CN2C=C1", "note": "(stereo not drawn)", "Activity": 78}
{"molecule": "CC1=CC2=NCC(C(=O)c3ccc(OCc4ccc(Br)cc4)cc3)CN2C=C1.Cl", "note": "(stereo not drawn)", "Activity": 83}
{"molecule": "CC1=CC=CC2=NCC(C(=O)c3ccc4ccccc4c3)CN12", "note": "(stereo not drawn)", "Activity": 89}
{"molecule": "CC1=CC2=NCC(C(=O)c3ccc4cc(C)ccc4c3)CN2C(C)=C1.[O-][Cl+3]([O-])([O-])O", "note": "(stereo not drawn)", "Activity": 83}
{"molecule": "CC1=CC2=NCC(C(=O)c3ccc(-c4ccccc4)cc3)CN2C=C1", "note": "(stereo not drawn)", "Activity": 17}
{"molecule": "CC1=CC2=NCC(C(=O)c3ccccc3)CN2C=C1", "note": "(stereo not drawn)", "Activity": 63}
{"molecule": "COc1ccc(-c2ccc(C(=O)C3CN=C4C=C(C)C=CN4C3)cc2)cc1.Cl", "note": "(stereo not drawn)", "Activity": 49}
{"molecule": "COc1ccc2cc(C(=O)C3CN=C4C=C(C)C=CN4C3)ccc2c1", "note": "(stereo not drawn)", "Activity": 88}
{"molecule": "CC1=CC2=NCC(C(=O)c3ccc(-c4ccc(Br)cc4)cc3)CN2C=C1.[O-][Cl+3]([O-])([O-])O", "note": "(stereo not drawn)", "Activity": 120}
{"molecule": "CC1=CC2=NCC(C(=O)c3ccc(Cl)cc3)CN2C=C1", "note": "(stereo not drawn)", "Activity": 50}
{"molecule": "CCSC(=N)N", "Activity": 6}
{"biological_target": "T1, Nitric oxide synthase 3 (Bos taurus) (UniProt P29473)", "T1 sequence (whole entry)": "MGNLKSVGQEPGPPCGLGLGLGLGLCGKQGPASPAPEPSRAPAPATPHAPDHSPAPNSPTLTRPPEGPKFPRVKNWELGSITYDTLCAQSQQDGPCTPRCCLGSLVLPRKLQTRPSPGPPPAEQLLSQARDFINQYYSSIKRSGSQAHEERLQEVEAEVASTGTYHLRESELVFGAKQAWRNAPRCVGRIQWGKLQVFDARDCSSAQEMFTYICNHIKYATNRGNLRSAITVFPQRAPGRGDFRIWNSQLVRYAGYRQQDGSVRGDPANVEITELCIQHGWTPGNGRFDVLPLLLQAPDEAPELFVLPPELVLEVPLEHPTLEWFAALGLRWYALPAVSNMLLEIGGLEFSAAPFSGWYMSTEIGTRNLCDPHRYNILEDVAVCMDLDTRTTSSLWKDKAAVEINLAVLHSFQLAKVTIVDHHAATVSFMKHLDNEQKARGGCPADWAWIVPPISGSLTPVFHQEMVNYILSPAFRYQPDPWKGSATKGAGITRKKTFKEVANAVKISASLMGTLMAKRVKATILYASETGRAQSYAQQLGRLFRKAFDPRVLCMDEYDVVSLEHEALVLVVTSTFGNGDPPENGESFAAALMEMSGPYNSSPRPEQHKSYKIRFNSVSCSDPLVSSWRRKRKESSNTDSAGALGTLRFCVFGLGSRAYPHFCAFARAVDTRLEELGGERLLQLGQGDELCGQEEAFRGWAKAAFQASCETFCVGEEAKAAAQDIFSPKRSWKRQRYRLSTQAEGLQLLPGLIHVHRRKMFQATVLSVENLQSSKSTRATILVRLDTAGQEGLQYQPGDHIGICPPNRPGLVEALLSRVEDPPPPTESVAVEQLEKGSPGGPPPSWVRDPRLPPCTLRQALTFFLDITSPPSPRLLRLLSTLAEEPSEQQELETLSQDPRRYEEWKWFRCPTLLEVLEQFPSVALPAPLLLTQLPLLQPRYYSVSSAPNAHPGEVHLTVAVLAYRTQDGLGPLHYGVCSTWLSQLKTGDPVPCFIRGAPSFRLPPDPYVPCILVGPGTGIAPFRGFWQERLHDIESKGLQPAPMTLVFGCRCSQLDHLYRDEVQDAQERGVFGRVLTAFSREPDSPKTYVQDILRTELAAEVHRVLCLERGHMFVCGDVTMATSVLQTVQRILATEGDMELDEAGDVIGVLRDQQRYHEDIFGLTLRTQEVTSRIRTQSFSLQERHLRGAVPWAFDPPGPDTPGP", "test": "Inhibition of bovine recombinant eNOS expressed in Escherichia coli assessed as conversion of [gamma-14C]L-arginine to [14C]L-citrulline at 100 uM by radioactive assay relative to control", "set-up": "scale not given: the % may be the effect or the level left", "method_in_brief": "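Purified enzymes: rat nNOS from S. cerevisiae, murine iNOS and bovine eNOS from E. coli. Reaction 5 min at 37 °C in 50 mM Hepes pH 7.4 with DTT, 1 mM NADPH, H4B, FAD, FMN, [14C]L-arginine (2.5 µM L-arginine) and 100 µM compound in 1% DMSO. nNOS/eNOS also got 1 mM CaCl2 and CaM, which iNOS lacked. [14C]citrulline isolated on Dowex and counted by scintillation; % of DMSO control, n=3.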", "units": {"Activity": "%"}}
{"molecule": "COc1ccc(C(=O)C2CN=C3C=CC=C(C)N3C2)cc1OC.[O-][Cl+3]([O-])([O-])O", "note": "(stereo not drawn)", "Activity": 81}
{"molecule": "CC1=CC=CC2=NCC(C(=O)c3ccc(F)cc3)CN12.[O-][Cl+3]([O-])([O-])O", "note": "(stereo not drawn)", "Activity": 71}
{"molecule": "CC1=CC2=NCC(C(=O)c3ccc(OCc4ccc(Br)cc4)cc3)CN2C=C1.Cl", "note": "(stereo not drawn)", "Activity": 77}
{"molecule": "CC1=CC2=NCC(C(=O)c3ccc4cc(C)ccc4c3)CN2C(C)=C1.[O-][Cl+3]([O-])([O-])O", "note": "(stereo not drawn)", "Activity": 17}
{"molecule": "CC1=CC=CC2=NCC(C(=O)c3ccc(C)cc3)CN12.[O-][Cl+3]([O-])([O-])O", "note": "(stereo not drawn)", "Activity": 84}
{"molecule": "COc1ccc(-c2ccc(C(=O)C3CN=C4C=C(C)C=CN4C3)cc2)cc1.Cl", "note": "(stereo not drawn)", "Activity": 15}
{"molecule": "CC1=CC2=NCC(C(=O)c3ccc(-c4ccc(Br)cc4)cc3)CN2C=C1.[O-][Cl+3]([O-])([O-])O", "note": "(stereo not drawn)", "Activity": 65}
{"biological_target": "T2, Nitric oxide synthase 3 (Homo sapiens) (UniProt P29474)", "T2 sequence (whole entry)": "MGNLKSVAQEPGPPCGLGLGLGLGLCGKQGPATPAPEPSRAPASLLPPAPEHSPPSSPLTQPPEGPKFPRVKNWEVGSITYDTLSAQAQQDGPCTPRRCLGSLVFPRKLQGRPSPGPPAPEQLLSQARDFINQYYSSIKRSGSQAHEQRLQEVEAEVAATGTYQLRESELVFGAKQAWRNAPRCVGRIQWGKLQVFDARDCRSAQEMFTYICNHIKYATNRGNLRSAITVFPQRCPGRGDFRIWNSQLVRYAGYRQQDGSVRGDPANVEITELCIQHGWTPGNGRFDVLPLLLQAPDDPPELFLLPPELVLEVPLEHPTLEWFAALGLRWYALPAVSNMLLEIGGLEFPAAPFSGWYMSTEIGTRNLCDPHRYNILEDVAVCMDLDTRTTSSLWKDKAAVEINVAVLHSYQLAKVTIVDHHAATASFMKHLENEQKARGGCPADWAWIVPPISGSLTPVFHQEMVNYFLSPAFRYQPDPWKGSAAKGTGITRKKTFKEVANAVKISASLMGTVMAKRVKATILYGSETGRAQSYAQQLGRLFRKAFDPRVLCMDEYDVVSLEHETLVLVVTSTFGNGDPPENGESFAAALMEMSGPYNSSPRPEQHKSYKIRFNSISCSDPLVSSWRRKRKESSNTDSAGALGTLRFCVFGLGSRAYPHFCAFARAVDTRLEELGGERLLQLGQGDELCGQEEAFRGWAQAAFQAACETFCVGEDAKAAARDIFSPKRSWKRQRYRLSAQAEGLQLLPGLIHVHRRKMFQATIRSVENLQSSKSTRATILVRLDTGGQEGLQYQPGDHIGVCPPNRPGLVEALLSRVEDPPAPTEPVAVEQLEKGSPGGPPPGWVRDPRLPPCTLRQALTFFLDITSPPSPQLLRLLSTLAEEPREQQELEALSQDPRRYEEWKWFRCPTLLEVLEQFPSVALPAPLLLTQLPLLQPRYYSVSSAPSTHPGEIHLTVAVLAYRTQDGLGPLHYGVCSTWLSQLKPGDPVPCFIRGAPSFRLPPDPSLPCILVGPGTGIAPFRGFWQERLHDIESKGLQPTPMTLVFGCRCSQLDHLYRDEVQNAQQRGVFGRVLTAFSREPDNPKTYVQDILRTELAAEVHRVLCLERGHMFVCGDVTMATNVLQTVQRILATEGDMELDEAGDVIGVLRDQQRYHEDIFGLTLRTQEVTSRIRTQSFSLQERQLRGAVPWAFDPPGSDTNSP", "test": "Inhibition of human eNOS assessed as residual activity at 100 uM by Griess assay relative to control", "method_in_brief": "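Human eNOS expressed in Pichia pastoris. Incubated 20 min at 37 °C in triethanolamine pH 7.5 with 0.5 mM Ca2+, CaM, H4B 10 µM, FAD/FMN 5 µM, NADPH 0.5 mM, L-arginine 1 mM and compound at 100 µM final. Nitrite read by Griess (543 nm) after LDH/pyruvate NADPH removal; % of 1% DMSO control from 5 experiments.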", "units": {"Activity": "%"}}
{"molecule": "CCCNC(=N)NCCC[C@H](N)C(=O)O", "Activity": 96}
{"molecule": "CC1=CC=CC2=NCC(C(=O)c3ccc(F)cc3)CN12.[O-][Cl+3]([O-])([O-])O", "note": "(stereo not drawn)", "Activity": 77}
{"molecule": "CC1=CC2=NCC(C(=O)c3ccc(F)cc3)CN2C=C1", "note": "(stereo not drawn)", "Activity": 77}
{"molecule": "CC1=CC2=NCC(C(=O)c3ccc(OCc4ccc(Br)cc4)cc3)CN2C=C1.Cl", "note": "(stereo not drawn)", "Activity": 16}
{"molecule": "CC1=CC=CC2=NCC(C(=O)c3ccc4ccccc4c3)CN12", "note": "(stereo not drawn)", "Activity": 75}
{"molecule": "CC1=CC2=NCC(C(=O)c3ccc4cc(C)ccc4c3)CN2C(C)=C1.[O-][Cl+3]([O-])([O-])O", "note": "(stereo not drawn)", "Activity": 86}
{"molecule": "CC1=CC2=NCC(C(=O)c3ccc(-c4ccccc4)cc3)CN2C=C1", "note": "(stereo not drawn)", "Activity": 8}
{"molecule": "CC1=CC2=NCC(C(=O)c3ccccc3)CN2C=C1", "note": "(stereo not drawn)", "Activity": 72}
{"molecule": "COc1ccc(-c2ccc(C(=O)C3CN=C4C=C(C)C=CN4C3)cc2)cc1.Cl", "note": "(stereo not drawn)", "Activity": 57}
{"molecule": "COc1ccc2cc(C(=O)C3CN=C4C=C(C)C=CN4C3)ccc2c1", "note": "(stereo not drawn)", "Activity": 98}
{"molecule": "CC1=CC2=NCC(C(=O)c3ccc(-c4ccc(Br)cc4)cc3)CN2C=C1.[O-][Cl+3]([O-])([O-])O", "note": "(stereo not drawn)", "Activity": 17}
{"molecule": "CC1=CC2=NCC(C(=O)c3ccc(Cl)cc3)CN2C=C1", "note": "(stereo not drawn)", "Activity": 7}
{"molecule": "CCSC(=N)N", "Activity": 37}
